{"source": "ChEMBL document CHEMBL1156455", "about": "“Interaction between HIV-1 Rev and integrase proteins: a basis for the development of anti-HIV peptides” (J Biol Chem, 2007)", "key": {"[1]": {"tested_on": "Human immunodeficiency virus 1", "assay": "Inhibition of HIV1 delta env/VSV-G replication in human sup T1 T-lymphoid […] cells assessed as inhibition of total viral DNA at 12.5 uM after 2 hrs by RT-PCR", "format": "functional, organism-based", "method_in_brief": "(§1)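 Sup T1 cells pretreated 2 h with 12.5 µM peptide or 2 µM azidothymidine, then infected with HIV-1 Δenv/VSV-G at m.o.i. 2 for 6 h. Gag and Nef DNA amplified by PCR from 10 ng total cell DNA, 29 cycles.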"}, "[2]": {"target": "T1, Human immunodeficiency virus type 1 integrase (Human immunodeficiency virus 1, UniProt Q7ZJM1)", "T1 sequence (Q7ZJM1 whole entry)": "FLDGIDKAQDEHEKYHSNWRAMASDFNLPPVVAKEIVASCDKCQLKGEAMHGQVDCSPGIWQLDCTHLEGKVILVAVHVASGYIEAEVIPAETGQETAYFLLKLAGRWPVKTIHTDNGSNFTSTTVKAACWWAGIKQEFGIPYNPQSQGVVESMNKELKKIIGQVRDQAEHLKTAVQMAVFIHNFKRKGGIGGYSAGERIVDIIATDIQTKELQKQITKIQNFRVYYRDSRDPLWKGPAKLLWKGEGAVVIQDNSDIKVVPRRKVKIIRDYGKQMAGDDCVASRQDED", "assay": "Binding affinity to HIV1 integrase by fluorescence anisotrophy", "method_in_brief": "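Fluorescein-labelled peptide (final 0.05 to 0.1 µM) in 20 mM Tris pH 7.4 at 10 °C; 100 µM IN (taken as monomer) titrated in 20 steps of 10 µl at 15-min intervals. Anisotropy read at ex 480/em 530 nm after each addition; data fitted to Hill equation for Ka (Kd = 1/Ka).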"}, "[3]": {"target": "Human immunodeficiency virus type 1 integrase (Human immunodeficiency virus 1) (UniProt Q7ZJM1)", "sequence (Q7ZJM1 as listed by the source)": "as the sequence (Q7ZJM1 whole entry) above", "assay": "Inhibition of recombinant HIV1 integrase 3'-end processing activity", "method_in_brief": "(§2)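 IN (0.8 µM) incubated with peptides; 3'-end processing or strand-transfer activity followed on labelled gel-purified oligonucleotide substrates by gel size shift or specific cleavage.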"}, "[4]": {"target": "Human immunodeficiency virus type 1 integrase (Human immunodeficiency virus 1) (UniProt Q7ZJM1)", "assay": "Inhibition of recombinant HIV1 integrase strand transfer activity", "method_in_brief": "as §2"}, "[5]": {"tested_on": "Human immunodeficiency virus 1", "assay": "Inhibition of HIV1 delta env/VSV-G replication in human sup T1 T-lymphoid […] cells assessed as inhibition of viral DNA integration by RT-PCR", "format": "functional, organism-based", "method_in_brief": "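Sup T1 cells pretreated 2 h with peptide, infected with HIV-1 Δenv/VSV-G at m.o.i. 2 for 24 h. Integrated DNA quantified by two-round Alu-LTR PCR (12 cycles, then 50 real-time cycles) against an HXB2 plasmid standard curve (5 ng to 0.25 fg), quadruplicate samples.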"}, "[6]": {"tested_on": "Human immunodeficiency virus 1", "assay": "Inhibition of HIV1 replication in human T-lymphoid H9 cells assessed as decrease in viral p24 level", "format": "functional, organism-based", "method_in_brief": "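H9 cells pretreated 2 h with peptide, infected with wild-type HIV-1 (HXB2, from transfected HEK293T) at m.o.i. 0.1 for 1 h at 37 °C, washed, cultured 10 days; p24 measured by capture immunoassay.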"}, "[7]": {"tested_on": "Human immunodeficiency virus 1", "assay": "Inhibition of HIV1 replication in human TZM-bl cells assessed as beta-galactosidase activity at 2.5 uM", "format": "functional", "method_in_brief": "(§3)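 TZM-bl cells carrying TAR-driven β-galactosidase, incubated with peptides, then infected with HIV-1 in 20 µg/ml DEAE-dextran. Cells fixed 2 days post-infection, stained with X-gal, and blue cells counted by light microscopy.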"}, "[8]": {"target": "Human immunodeficiency virus type 1 integrase (Human immunodeficiency virus 1) (UniProt Q7ZJM1)", "assay": "Inhibition of HIV1 integrase by qualitative integration assay system", "method_in_brief": "as §2"}, "[9]": {"target": "Human immunodeficiency virus type 1 integrase (Human immunodeficiency virus 1) (UniProt Q7ZJM1)", "assay": "(§4) Inhibition of HIV1 integrase by quantitative ELISA", "method_in_brief": "(§5)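 Overall integration reaction: 390 nM IN preincubated 10 min with peptide, then 1 µM biotin/digoxigenin-labelled duplex oligonucleotide in 20 mM Hepes pH 7.5, 10 mM MgCl2, 10 mM DTT, 10% Me2SO, 5% PEG-8000, 0.1 mg/ml BSA for 1 h at 37 °C. Stopped with EDTA/NaCl/salmon sperm DNA buffer; product read by immunoassay on avidin-coated plates.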"}, "[10]": {"tested_on": "Human immunodeficiency virus 1", "assay": "Inhibition of HIV1 delta env/VSV-G replication in human sup T1 T-lymphoid […] cells assessed as inhibition of total viral DNA at 2 uM after 2 hrs by RT-PCR", "format": "functional, organism-based", "method_in_brief": "as §1"}, "[11]": {"tested_on": "Human immunodeficiency virus 1", "assay": "Inhibition of HIV1 replication in human TZM-bl cells assessed as beta-galactosidase activity", "format": "functional, organism-based", "method_in_brief": "as §3"}, "[12]": {"target": "T1, Human immunodeficiency virus type 1 integrase", "assay": "as §4", "method_in_brief": "as §5"}}, "note": "Active and inactive are the calls of the source. The calls are words filed in the database; no cut-off is given here."}
{"compound": "CC[C@H](C)[C@H](NC(=O)[C@H](CC(C)C)NC(=O)[C@H](CCCNC(=N)N)NC(=O)[C@@H](NC(=O)[C@@H](NC(=O)[C@H](CCCCN)NC(=O)[C@H](CC(C)C)NC(=O)[C@H](CC(C)C)NC(=O)[C@H](CCC(=O)O)NC(=O)[C@H](CCC(=O)O)NC(=O)[C@H](CC(=O)O)NC(=O)[C@H](CO)NC(=O)[C@H](CC(=O)O)NC(=O)CNC(=O)[C@H](CO)NC(=O)[C@H](CCCNC(=N)N)NC(=O)CNC(=O)[C@H](C)NC(=O)[C@@H](N)CCSC)[C@@H](C)O)C(C)C)C(=O)N[C@@H](CCCCN)C(=O)N[C@@H](Cc1ccccc1)C(=O)N[C@@H](CC(C)C)C(=O)N[C@@H](Cc1ccc(O)cc1)C(=O)N[C@@H](CCC(N)=O)C(=O)N[C@@H](CO)C(=O)N[C@@H](CC(N)=O)C(=O)N1CCC[C@H]1C(=O)N1CCC[C@H]1C(=O)N1CCC[C@H]1C(=O)N[C@@H](CO)C(=O)O", "values": [{"measurement": "Activity", "setting": "[1]", "value": "inactive"}, {"measurement": "Kd", "setting": "[2]", "value": 6.5, "unit": "µM"}]}
{"compound": "CC[C@H](C)[C@H](NC(=O)[C@H](CC(C)C)NC(=O)[C@H](CCCNC(=N)N)NC(=O)[C@@H](NC(=O)[C@@H](NC(=O)[C@H](CCCCN)NC(=O)[C@@H](N)CC(C)C)[C@H](C)O)C(C)C)C(=O)N[C@@H](CCCCN)C(=O)N[C@@H](Cc1ccccc1)C(=O)N[C@@H](CC(C)C)C(=O)N[C@@H](Cc1ccc(O)cc1)C(=O)N[C@@H](CCC(N)=O)C(=O)N[C@@H](CO)C(=O)N[C@@H](CC(N)=O)C(=O)N1CCC[C@H]1C(=O)O", "values": [{"measurement": "Activity", "setting": "[3]", "value": "Active"}, {"measurement": "Activity", "setting": "[4]", "value": "Active"}, {"measurement": "Activity", "setting": "[5]", "value": "Active"}]}
{"compound": "CC[C@H](C)[C@H](NC(=O)[C@H](CO)NC(=O)[C@H](Cc1c[nH]c2ccccc12)NC(=O)[C@@H](NC(=O)[C@H](CCCNC(=N)N)NC(=O)CNC(=O)[C@H](CO)NC(=O)[C@@H]1CCCN1C(=O)[C@H](CO)NC(=O)[C@@H](NC(=O)[C@H](CCCNC(=N)N)NC(=O)[C@H](Cc1ccc(O)cc1)NC(=O)[C@H](CC(C)C)NC(=O)CNC(=O)[C@@H](N)CC(C)C)[C@H](C)O)[C@@H](C)CC)C(=O)O", "values": [{"measurement": "Activity", "setting": "[6]", "value": "inactive"}, {"measurement": "Activity", "setting": "[7]", "value": "inactive"}, {"measurement": "Activity", "setting": "[8]", "value": "inactive"}, {"measurement": "Activity", "setting": "[9]", "value": "Active"}]}
{"compound": "CSCC[C@H](N)C(=O)N[C@@H](C)C(=O)NCC(=O)N[C@@H](CCCNC(=N)N)C(=O)N[C@@H](CO)C(=O)NCC(=O)N[C@@H](CC(=O)O)C(=O)N[C@@H](CO)C(=O)N[C@@H](CC(=O)O)C(=O)N[C@@H](CCC(=O)O)C(=O)N[C@@H](CCC(=O)O)C(=O)N[C@@H](CC(C)C)C(=O)N[C@@H](CC(C)C)C(=O)N[C@@H](CCCCN)C(=O)N[C@H](C(=O)O)[C@@H](C)O", "values": [{"measurement": "Activity", "setting": "[3]", "value": "inactive"}, {"measurement": "Activity", "setting": "[4]", "value": "inactive"}]}
{"compound": "Cc1cn([C@H]2C[C@H](N=[N+]=[N-])[C@@H](CO)O2)c(=O)[nH]c1=O", "values": [{"measurement": "Activity", "setting": "[10]", "value": "Active"}]}
{"compound": "H-DEELLKTVRLIKFLY-OH", "values": [{"measurement": "Activity", "setting": "[3]", "value": "Active"}, {"measurement": "Activity", "setting": "[4]", "value": "Active"}]}
{"compound": "H-FRKLIYLTKVL-OH", "values": [{"measurement": "Activity", "setting": "[6]", "value": "inactive"}, {"measurement": "Activity", "setting": "[7]", "value": "inactive"}, {"measurement": "Activity", "setting": "[8]", "value": "inactive"}, {"measurement": "Activity", "setting": "[9]", "value": "Active"}]}
{"compound": "H-FVSTHFSVPASPWLLLIDIV-OH", "values": [{"measurement": "Kd", "setting": "[2]", "value": 7.5, "unit": "µM"}]}
{"compound": "H-GWILSTYLGRPAEPV-OH", "values": [{"measurement": "Activity", "setting": "[4]", "value": "inactive"}]}
{"compound": "H-LKTVRLIKFLY-OH [LKTVRLIKFLY]", "values": [{"measurement": "Activity", "setting": "[3]", "value": "Active"}, {"measurement": "Activity", "setting": "[6]", "value": "Active"}, {"measurement": "Activity", "setting": "[11]", "value": "Dose-dependent effect"}, {"measurement": "inhibition at 2.5 µM", "setting": "[7]; Human immunodeficiency virus 1, TZM-bl", "value": 70, "unit": "%"}, {"measurement": "Activity", "setting": "[4]", "value": "Active"}, {"measurement": "Activity", "setting": "[1]", "value": "inactive"}, {"measurement": "IC50", "setting": "[12]", "value": 25, "unit": "µM"}, {"measurement": "Kd", "setting": "[2]", "value": 2.8, "unit": "µM"}]}
{"compound": "H-QRQIRSISGWILSTY-OH", "values": [{"measurement": "Activity", "setting": "[3]", "value": "Active"}, {"measurement": "Activity", "setting": "[4]", "value": "Active"}]}
{"compound": "H-QRQIRSISGWILSTYLGRPAEPVPLQ-OH", "values": [{"measurement": "Kd", "setting": "[2]", "value": 11.2, "unit": "µM"}]}
{"compound": "H-RLIKFLYQSNPPPSP-OH", "values": [{"measurement": "Activity", "setting": "[3]", "value": "inactive"}, {"measurement": "Activity", "setting": "[4]", "value": "inactive"}]}
{"compound": "H-RSISGWILSTYLGRP-OH", "values": [{"measurement": "Activity", "setting": "[3]", "value": "Active"}, {"measurement": "Activity", "setting": "[6]", "value": "Active"}, {"measurement": "Activity", "setting": "[11]", "value": "Dose-dependent effect"}, {"measurement": "Activity", "setting": "[7]", "value": "Active"}, {"measurement": "Activity", "setting": "[4]", "value": "Active"}, {"measurement": "Activity", "setting": "[1]", "value": "inactive"}, {"measurement": "Activity", "setting": "[5]", "value": "Active"}, {"measurement": "IC50", "setting": "[12]", "value": 25, "unit": "µM"}, {"measurement": "Kd", "setting": "[2]", "value": 6.9, "unit": "µM"}]}
{"compound": "H-SGDSDEELLKTVRLI-OH", "values": [{"measurement": "Activity", "setting": "[3]", "value": "Active"}, {"measurement": "Activity", "setting": "[4]", "value": "inactive"}]}
{"compound": "H-STYLGRPAEPVPLQL-OH", "values": [{"measurement": "Activity", "setting": "[3]", "value": "inactive"}, {"measurement": "Activity", "setting": "[4]", "value": "inactive"}]}
{"compound": "H-WRERQRQIRSISGWI-OH", "values": [{"measurement": "Activity", "setting": "[3]", "value": "inactive"}, {"measurement": "Activity", "setting": "[4]", "value": "inactive"}]}
